Compound activity deposited in PubChem BioAssay by Sanford-Burnham Center for Chemical Genomics.
G6PDH counter: L. mesenteroides G6PDH inhibitors, counter-screen for G6PDH-coupled screening assays, biochemical, Leuconostoc mesenteroides enzyme; glucose-6-phosphate dehydrogenase [Leuconostoc mesenteroides]; Purified L. mesenteroides G6PDH, diaphorase/resazurin coupled fluorescence, 45 min; inhibition, % at 5 µM; 200,000 compounds, 0.12% hits; AID 1020, 2008; in the data active means inhibition above about 50%
PfGluPho inh: PfG6PD enzyme inhibitors, primary screen, biochemical, fluorescence intensity, uHTS; 350,000 compounds, 0.78% hits; glucose-6-phosphate dehydrogenase-6-phosphogluconolactonase (Plasmodium falciparum 3D7); inhibition, % at 20 µM; PfGluPho enzyme, NADPH resazurin-diaphorase fluorescence;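 active means inhibition reaching at least a set limit at 20 µM in the primary screen, cut at about 59% in these data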;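 further: 0% = DMSO wells with substrate and 100% = DMSO wells lacking glucose-6-phosphate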
Diaph act CS: compounds boosting diaphorase resazurin reduction – biochemical, uHTS, resorufin fluorescence, counter-screen for diaphorase-coupled primary assays, primary screen | Diaphorase/resazurin coupled assay, 16 min; stronger effect = higher value; 1 = vehicle wells, 0 = NADH-free wells | activation factor at 20 µM | 190,000 compounds, 0.005% hits;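 active means diaphorase activity raised at least twofold by the compound at 20 µM; inactive means activation factor below 2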
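System – purified diaphorase enzyme from Clostridium kluyveri · Input – enzyme 0.07 U/mL final · Also added – final NADH 0.114 mM, resazurin 0.1 mM · Measured by – fluorescence of resorufin, 544 nm excitation, 590 nm emission · Timing – 16 min enzyme reaction, ambient temperature · Measure – resorufin increase flagging diaphorase activators or reducers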
Diaphorase inh: diaphorase inhibitors and chemical oxidizers, primary screen, counter-screen for diaphorase-coupled primary assays, biochemical, uHTS, resorufin fluorescence. 190,000 compounds, 0.69% hits. diaphorase resazurin-to-resorufin fluorescence, NADH, 16 min; bacterial (C. kluyveri) enzyme, not human. inhibition, % at 20 µM. AID 1217, 2008;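 active means primary screen inhibition at 20 µM above a set limit, cut at about 50% in these data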;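 further: plate controls were DMSO with full reaction for no effect and wells lacking NADH for full effect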
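material = Clostridium kluyveri diaphorase enzyme | amount = 0.14 U/mL diaphorase, enzyme working solution | schedule = incubation 16 min, room temperature | detection = fluorescence of resorufin formed from resazurin, Ex 544/Em 590 nm | benchmarks = positive control minus NADH, DMSO neutral control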
HKDC1 inh: HKDC1 hexokinase inhibitors, primary screen, biochemical, fluorescence, uHTS. Q2TB90. recombinant HKDC1, G6PDH/diaphorase resazurin coupled fluorescence. inhibition, % at 20 µM. 340,000 compounds, 0.16% hits;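 active means inhibition above about 35% when tested at 20 µM, limit read from the data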;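 further: plate controls were DMSO wells with enzyme for no effect and DMSO wells lacking enzyme for full effect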
Target sequence (Q2TB90 whole entry, looked up): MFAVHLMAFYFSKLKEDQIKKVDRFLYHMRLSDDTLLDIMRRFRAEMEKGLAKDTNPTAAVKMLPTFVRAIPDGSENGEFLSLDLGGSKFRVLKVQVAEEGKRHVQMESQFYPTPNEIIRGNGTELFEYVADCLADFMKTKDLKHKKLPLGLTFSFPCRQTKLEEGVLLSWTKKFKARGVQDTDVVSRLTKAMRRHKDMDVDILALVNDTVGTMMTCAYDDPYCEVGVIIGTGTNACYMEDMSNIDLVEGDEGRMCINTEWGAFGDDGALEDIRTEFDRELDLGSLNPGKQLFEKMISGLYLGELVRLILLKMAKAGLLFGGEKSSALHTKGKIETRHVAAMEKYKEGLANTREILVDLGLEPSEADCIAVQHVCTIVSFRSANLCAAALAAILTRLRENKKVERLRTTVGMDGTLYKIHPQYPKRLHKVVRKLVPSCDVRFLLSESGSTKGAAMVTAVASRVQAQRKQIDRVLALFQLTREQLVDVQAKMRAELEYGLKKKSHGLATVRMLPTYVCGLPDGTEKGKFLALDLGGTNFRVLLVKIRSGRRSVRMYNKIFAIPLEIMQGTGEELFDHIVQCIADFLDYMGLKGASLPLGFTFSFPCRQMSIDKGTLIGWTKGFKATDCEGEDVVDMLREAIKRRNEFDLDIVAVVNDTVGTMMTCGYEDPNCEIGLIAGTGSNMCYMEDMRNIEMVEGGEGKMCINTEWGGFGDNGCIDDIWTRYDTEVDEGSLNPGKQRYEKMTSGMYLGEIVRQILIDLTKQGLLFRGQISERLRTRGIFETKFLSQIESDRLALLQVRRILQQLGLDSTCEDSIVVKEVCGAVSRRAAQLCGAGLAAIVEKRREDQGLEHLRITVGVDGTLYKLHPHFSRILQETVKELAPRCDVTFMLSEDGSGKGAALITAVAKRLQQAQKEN
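Assay system: in-house recombinant HK5 (HKDC1) enzyme. Input: HKDC1 at 5 µg/mL. Medium: Tris pH 8.0 buffer with MgCl2, Tween-20, BSA, BME. Dosing: single 20 µM dose. Schedule: 90 min reaction incubation at room temperature, dark. Signal: resazurin-to-resorufin fluorescence via G6PDH and diaphorase coupling, 525/613 nm. Controls: DMSO-enzyme wells negative, buffer-substituted wells positive.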
HKDC1 act conf: HKDC1 hexokinase activators, confirmation, biochemical, single concentration. shares compounds with HKDC1 inh. recombinant HKDC1, G6PDH/diaphorase resazurin fluorescence; stronger effect = lower value. inhibition, % at 20 µM. 740 compounds, 14% hits. AID 504708, 2011;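 active means inhibition at or below a set negative limit, negative inhibition meaning the enzyme was activated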
* hit, by the source's call; / = no result given. In the library only some 1.2% were active in any assay of this set; here they are far more common.

SMILES | G6PDH counter | PfGluPho inh | Diaph act CS | Diaphorase inh | HKDC1 inh | HKDC1 act conf
O=C(CCCCC(=O)Sc1ccccc1)Sc1ccccc1 | / | -6 | / | / | 39* | -4
CC1CCC(NC(=O)CSc2nncn2C)CC1 (stereo unspecified) | / | 2 | / | / | -11 | /
NS(=O)(=O)c1ccc(NC(=O)CN2CCN(S(=O)(=O)c3cccs3)CC2)cc1 | / | 12 | / | / | -5 | /
S=C(NCc1ccccn1)Nc1cccc(Cl)c1 | -6 | 1 | 0.9 | 11 | -5 | /
CC(=NNC(=S)N1CC2CCC(CC2)C1)c1cccc(C)n1 | / | 13 | / | / | -47 | -52*
COc1ccccc1Nc1nnc(SCc2nnc(-c3cc(OC)c(OC)c(OC)c3)o2)s1 | -5 | 32 | 0.5 | 50* | 35 | 33
Cc1ccc(-n2c(C)cc(-c3csc(N)n3)c2C)cc1 | 9 | 20 | 0.7 | 28 | -16 | /
CCCc1cc(C(=O)OCC(=O)N(CCC)c2c(N)n(Cc3ccccc3)c(=O)[nH]c2=O)sc1C | / | -11 | / | / | -8 | /
CS(=O)(=O)N(Cc1ccccc1Cl)c1ccc(C(=O)N2CCCC2)cc1 | / | -8 | / | / | -5 | /
CCCN(CCC)C(=O)CSc1nc2c(sc(=S)n2-c2ccc(OCC)cc2)c(=O)[nH]1 | -4 | -9 | 0.2 | 80* | -4 | /
O=C(NCCc1c[nH]c2ccccc12)C(=O)c1c[nH]c2ccccc12 | / | 10 | / | / | 6 | /
Cc1ccc(C2=NNC(=Nc3ccc(F)cc3)SC2)cc1 | 4 | 9 | 0.8 | 16 | -70 | -80*
COc1cc(/C=N/NC(=O)c2c(-c3ccccc3)noc2C)cc(OC)c1OC | -2 | -1 | 1 | 0 | -3 | /
CCOP(=O)(c1ccc(N(C)C)cc1)C(O)c1ccccc1F (stereo unspecified) | / | -7 | / | / | -1 | /
Cc1ccc2ccc(C(Nc3ccccn3)c3ccccc3)c(O)c2n1 (stereo unspecified) | 7 | -16 | 0.7 | 32 | -22 | /
O=C(c1ccc2ncsc2c1)N1CCCCC1 | / | -1 | / | / | -2 | /
N/C(Cc1nc(-c2ccc(Cl)cc2)cs1)=N/O | / | 3 | / | / | -3 | /
CCc1sc(C(=O)Nc2ccc(NC(C)=O)cc2)cc1C | -9 | 2 | 1 | -4 | 19 | /
COC(=O)NC(=S)Nc1ccc(Oc2ccc(Cl)cc2)c(Cl)c1 | 3 | 56 | 0.9 | 6 | -6 | /
Cc1cc2cc(CCNC(=O)c3ccc(S(=O)(=O)N4CCCC4)cc3)c(=O)[nH]c2cc1C | / | -10 | / | / | 41* | 53
COc1cc(CN2CCN(C(O)(c3ccccc3)c3ccccc3)CC2)cc(OC)c1OC | / | -4 | / | / | 6 | /
CC(=NNC(=O)c1ccncc1)c1ccc(O)cc1O | / | -38 | / | / | -40 | -4
CC(/C=C/c1ccco1)=N/NC(=O)CNc1ccccc1C | 1 | 9 | 0.9 | 10 | -6 | /
CCOc1ccccc1Nc1nnc(SCc2nnc(-c3cc(OC)c(OC)c(OC)c3)o2)s1 | -20 | 42 | 0.6 | 42 | 48* | 45
CCOC(=O)CC1=C(C(=O)OCC)C(c2ccc(C)o2)C(C#N)=C(N)O1 (stereo unspecified) | -10 | 2 | 0.9 | 8 | 1 | /
SMILES | G6PDH counter | PfGluPho inh | Diaph act CS | Diaphorase inh | HKDC1 inh | HKDC1 act conf
O=S(=O)(Nc1ccc(O)c2ccccc12)c1cccs1 | / | 36 | / | / | 51* | 31
CC(C)(C)c1nnc(N/N=C/c2cc(Br)ccc2O)n(N)c1=O | 15 | -5 | 0.7 | 26 | -43 | -49*
O=c1oc2ccccc2c2oc3cc(O)c(O)cc3c12 | / | -5 | / | / | 9 | /
O=S(=O)(c1ccc(NC(=S)NN=C(Cc2ccccc2)Cc2ccccc2)cc1)N1CCOCC1 | 2 | 29 | 0.7 | 28 | -47 | -44*
Cc1cccc(N2CCN(C(=O)c3c(Cl)cnn3C)CC2)c1C | / | -2 | / | / | 0 | /
CN(C(=O)c1cccc(NC(=O)Cc2cccc(NC(=O)C3CCCN(C(=O)c4ccccc4)C3)c2)c1)C1CC1 (stereo unspecified) | / | -3 | / | / | -4 | /
O=C(N/N=C/c1ccc(-c2ccc(S(=O)(=O)Nc3ncccn3)cc2)o1)c1cc2ccccc2cc1O | 17 | -53 | 0.6 | 41 | 33 | -22
CC(=O)NNC(=O)c1sc(=S)n2c1[nH]c(=O)c1sccc12 | -1 | 51 | 0.7 | 29 | 2 | /
COc1cccc(CC(Cc2nc3ccccc3[nH]2)c2nc3ccccc3[nH]2)c1 (stereo unspecified) | 12 | 9 | 0.9 | 11 | 50* | -28
Cc1ccc(NC(=O)/C(=C\c2ccc([N+](=O)[O-])cc2)NC(=O)c2ccccc2)cc1 | 9 | -18 | 1.1 | -5 | -3 | /
O=C(Nc1cccc(-c2nc3ccccc3[nH]2)c1)c1cccc(NC(=O)c2ccco2)c1 | -70 | 0 | 1.3 | -26 | 6 | /
CCOC(=O)/C(=N/Nc1ccc(Br)cc1)N1CC(C)OC(C)C1 (stereo unspecified) | / | 14 | / | / | 1 | /
CCCc1nc2oc3c(NCC4CCCO4)ncnc3c2c2c1COC(C)(C)C2 (stereo unspecified) | -6 | 42 | 0.6 | 37 | 35* | 29
CCCn1c(SCC(=O)Nc2ccc(F)c(Cl)c2)nc(O)cc1=O | / | -9 | / | / | -2 | /
O=C(CN1C(=O)/C(=C2\SC(=S)N(CCS(=O)(=O)O)C2=O)c2ccccc21)Nc1cccc(Br)c1 | / | 24 | / | / | 58* | 13
O=C(NCCN1CCCOC1=O)C(=O)NCCN1CCCOC1=O | / | -7 | / | / | 0 | /
CC(=NNC(=S)Nc1cccc(Cl)c1)c1ccccn1 | / | 35 | / | / | -46 | -63*
CC(=O)NC1C(=O)N(CCN2CCOCC2)c2ccc(F)cc21 (stereo unspecified) | / | 8 | / | / | 79* | 61
Cc1ccc(C)c(C(=O)NCCN(C)C)c1 | -1 | 1 | 0.9 | 8 | 5 | /
O=c1[nH]c(Nc2ccccc2)cc2cc(Br)ccc12 | / | 5 | / | / | 8 | /
CCOc1ccc2c(c1)/C(=C(\C(Cl)=C(Cl)Cl)[N+](=O)[O-])N2 | 8 | 4 | 0.5 | 51* | -6 | /
CCCCC1=CC2=C(c3ccco3)C(=O)C(C)(OC(=O)c3ccc(OC)cc3)C(=O)C2=CN1CCc1ccccn1 (stereo unspecified) | / | 24 | / | / | 25 | /
